From ChEMBL document CHEMBL1137559, “Rational design of 5'-thiourea-substituted alpha-thymidine analogues as thymidine monophosphate kinase inhibitors capable of inhibiting mycobacterial growth” (J Med Chem, 2007)

Legend:
Thymidylate kinase = target: T1, Thymidylate kinase (Mycobacterium tuberculosis, UniProt P9WKE1); test: Inhibition of Mycobacterium tuberculosis TMPK expressed in Escherichia coli by spectrophotometric assay
T1 sequence (P9WKE1 whole entry): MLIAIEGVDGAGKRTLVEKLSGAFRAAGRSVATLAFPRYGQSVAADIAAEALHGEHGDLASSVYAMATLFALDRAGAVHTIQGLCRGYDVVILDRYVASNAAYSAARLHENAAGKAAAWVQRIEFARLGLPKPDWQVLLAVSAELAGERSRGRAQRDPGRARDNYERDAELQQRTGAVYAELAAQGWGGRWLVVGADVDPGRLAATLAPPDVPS
Outline: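 Recombinant mycobacterial and human TMPK, both expressed in E. coli, run in an NADH-coupled assay (pyruvate kinase, lactate dehydrogenase, nucleoside diphosphate kinase, 2 units each) read at 334 nm. ATP 0.5 mM and dTMP 0.05 mM held constant; analogues 0.01–2 mM; Ki determined for each enzyme.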

[1] = Cytotoxicity against Vero cells at 100 uM after 3 days; type: cell-based; conditions: chlorocebus sabaeus
Outline: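 Confluent Vero monolayers given serial compound dilutions; incubated 3 days at 37°C, humidified CO2 atmosphere; cultures inspected microscopically for altered morphology. MCC = concentration causing microscopic alteration of mock-infected cultures at day 3.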

[2] = Inhibition of human TMPK expressed in Escherichia coli by spectrophotometric assay
[3] = test system: Mycobacterium tuberculosis; test: Growth inhibition of Mycobacterium tuberculosis H37Rv at 6.25 ug/mL by MABA assay; type: functional
Outline: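 Single-concentration screen in BACTEC 12B medium using the Microplate Alamar Blue Assay; percent inhibition recorded.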

Compound | Ki (Thymidylate kinase) [µM] | MCC at 72 h, up to 100 µM [1] [µM] | Ki [2] [µM] | inhibition at 6.25 µg/mL [3] [%]
Cc1cn([C@@H]2C[C@H](O)[C@@H](CN)O2)c(=O)[nH]c1=O | 16 |  |  | 
Cc1cn([C@@H]2C[C@H](O)[C@@H](CNC(=S)Nc3ccc(N4CCOCC4)cc3)O2)c(=O)[nH]c1=O | 19.2 |  |  | 
Cc1cn([C@H]2C[C@H](CNC(=S)Nc3ccc(Cl)cc3)[C@@H](CO)O2)c(=O)[nH]c1=O | 21 | > 100 |  | 
Cc1cn([C@@H]2C[C@H](O)[C@@H](CN=[N+]=[N-])O2)c(=O)[nH]c1=O | 26.5 |  |  | 
Cc1cn(COCCNC(=S)Nc2ccccc2)c(=O)[nH]c1=O | 260 | > 100 |  | 
Cc1cn([C@@H]2C[C@H](O)[C@@H](CNC(=S)NC(=O)c3ccccc3)O2)c(=O)[nH]c1=O | 7.2 |  |  | 
Cc1cn([C@H]2C[C@H](CNC(=S)Nc3ccc(Cl)c(C(F)(F)F)c3)[C@@H](CO)O2)c(=O)[nH]c1=O | 5 | > 100 | > 1000 | 
Cc1cn([C@@H]2C[C@H](O)[C@@H](CNC(=S)Nc3ccc(Cl)c(C(F)(F)F)c3)O2)c(=O)[nH]c1=O | 0.6 | > 100 | 362 | 39
Cc1cn([C@@H]2C[C@H](O)[C@@H](CNC(=O)Nc3ccc(Cl)c(Cl)c3)O2)c(=O)[nH]c1=O | 1.1 |  | 116 | 41
Cc1cn([C@@H]2C[C@H](O)[C@@H](CNC(=S)Nc3ccccc3)O2)c(=O)[nH]c1=O | 16 | > 100 |  | 
Cc1cn([C@@H]2C[C@H](O)[C@@H](CNC(=S)Nc3ccc4c(c3)C(=O)OC43c4ccc(O)cc4Oc4cc(O)ccc43)O2)c(=O)[nH]c1=O | 5.4 |  |  | 
Cc1cn([C@@H]2C[C@H](O)[C@@H](CNC(=S)NCc3ccccc3)O2)c(=O)[nH]c1=O | 5.4 |  |  | 
Cc1cn([C@@H]2C[C@H](O)[C@@H](CNC(=S)NCc3ccc(Cl)c(C(F)(F)F)c3)O2)c(=O)[nH]c1=O | 2.6 | > 100 | 50 | 
Cc1cn([C@@H]2C[C@H](O)[C@@H](CNC(=S)Nc3ccc(Cl)cc3)O2)c(=O)[nH]c1=O | 3.2 |  | > 1000 | 
Cc1cn(COCCNC(=S)Nc2ccc(Cl)c(C(F)(F)F)c2)c(=O)[nH]c1=O | 37 | 100 |  | 34
Cc1cn([C@@H]2C[C@H](O)[C@@H](CNC(=O)c3ccccc3)O2)c(=O)[nH]c1=O | 35 |  |  | 

Compound | Ki (Thymidylate kinase) [µM] | MCC at 72 h, up to 100 µM [1] [µM] | Ki [2] [µM] | inhibition at 6.25 µg/mL [3] [%]
Cc1cn([C@@H]2C[C@H](O)[C@@H](CNC(=S)Nc3ccc(Cl)c(Cl)c3)O2)c(=O)[nH]c1=O | 1 | > 100 | 274 | 38
Cc1cn([C@@H]2CC[C@@H](CNC(=S)Nc3ccc(Cl)c(C(F)(F)F)c3)O2)c(=O)[nH]c1=O | 2.3 |  | > 500 | 34
COc1ccc(NC(=S)NC[C@H]2O[C@H](n3cc(C)c(=O)[nH]c3=O)C[C@@H]2O)cc1 | 10 |  |  | 
Cc1ccc(NC(=S)NC[C@H]2O[C@H](n3cc(C)c(=O)[nH]c3=O)C[C@@H]2O)cc1 | 7.8 |  |  | 
Cc1cn([C@@H]2C[C@H](O)[C@@H](CNC(=S)NCCc3ccccc3)O2)c(=O)[nH]c1=O | 3.8 | > 100 | > 800 | 
Cc1cn([C@@H]2C[C@H](O)[C@@H](CNC(=S)NC(c3ccccc3)c3ccccc3)O2)c(=O)[nH]c1=O | 4.9 | > 100 | > 500 | 
Cc1cn([C@@H]2C=C[C@@H](CNC(=S)Nc3ccc(Cl)c(C(F)(F)F)c3)O2)c(=O)[nH]c1=O | 3.8 |  | 190 | 55
COc1ccc(NC(=S)NC[C@H]2C[C@H](n3cc(C)c(=O)[nH]c3=O)O[C@@H]2CO)cc1 | 46 | > 100 |  | 
Cc1cn([C@@H]2C[C@H](O)[C@@H](CNC(=O)Nc3ccc(Cl)c(C(F)(F)F)c3)O2)c(=O)[nH]c1=O | 1.9 |  | 166 | 49
Cc1cn([C@@H]2C[C@@H](CNC(=O)NC[C@H]3C[C@H](n4cc(C)c(=O)[nH]c4=O)O[C@@H]3CO)[C@H](CO)O2)c(=O)[nH]c1=O | 37 |  | > 1000 | 
Cc1cn([C@H]2C[C@H](CNC(=S)Nc3ccc(OCc4ccccc4)cc3)[C@@H](CO)O2)c(=O)[nH]c1=O | 12 | > 100 |  | 
Cc1cn([C@H]2C[C@H](CNC(=S)Nc3ccccc3)[C@@H](CO)O2)c(=O)[nH]c1=O | 69 |  |  | 
Cc1ccc(NC(=S)NC[C@H]2C[C@H](n3cc(C)c(=O)[nH]c3=O)O[C@@H]2CO)cc1 | 36 | > 100 |  | 
Cc1cn([C@@H]2C[C@H](O)[C@@H](CNC(=S)NCCc3ccc(Cl)c(Cl)c3)O2)c(=O)[nH]c1=O | 2.2 | > 100 | 79 | 
Cc1cn([C@@H]2C[C@H](O)[C@@H](CNC(=S)NC34CC5CC(CC(C5)C3)C4)O2)c(=O)[nH]c1=O | 15 | > 100 |  | 
Cc1cn([C@H]2C[C@H](CNC(=S)Nc3ccc(Cl)c(Cl)c3)[C@@H](CO)O2)c(=O)[nH]c1=O | 7.2 | > 100 |  | 
